Results reported in ChEMBL document CHEMBL3632581, “Dimers of Melampomagnolide B Exhibit Potent Anticancer Activity against Hematological and Solid Tumor Cells” (J Med Chem, 2015).

Key:
CCRF-CEM = experiment: Cytotoxicity against human CCRF-CEM cells after 48 hrs by SRB assay; format: functional
Procedure, shortened: (§1)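 NCI-60 five-dose screen at 10−8 to 10−4 M. Cells were plated at 5,000–40,000/well in RPMI 1640 with 5% FBS and 2 mM L-glutamine, then preincubated 24 h, and time-zero plates were TCA-fixed. Compound was added from DMSO stocks and exposed 48 h at 37 °C. Cells were TCA-fixed, SRB-stained, and read at 515 nm. LC50 is the concentration halving the cell population through cell death.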

UACC-62 = experiment: Cytotoxicity against human UACC62 cells after 48 hrs by SRB assay; format: functional; details: UACC-62, 48 h
Procedure, shortened: (§2)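 NCI-60 screen: cells grown in RPMI 1640 with 5% FBS and 2 mM L-glutamine, plated at 5,000–40,000 cells/well by doubling time, and preincubated 24 h at 37 °C before drug. Drug was diluted from DMSO stock and given at five concentrations, 10−4 to 10−8 M, for 48 h. Cells fixed with cold TCA, SRB stained, OD read at 515 nm against time-zero and vehicle plates. LC50 taken as the concentration that halves cell population through cell death.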

OVCAR-4 = experiment: Cytotoxicity against human OVCAR4 cells after 48 hrs by SRB assay; format: functional; details: OVCAR-4, 48 h; procedure, shortened: as §1
[1] = Potency index, ratio of parthenolide EC50 to compound EC50 for human M9-ENL1 cells; format: functional
[2] = Antileukemic activity against human AML01 cells after 24 hrs by annexin V/7-AAD staining-based flow cytometric analysis; format: functional, cell-based
Procedure, shortened: (§3)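 Primary AML specimens from consenting donors, isolated by Ficoll-Paque gradient and sometimes cryopreserved. Cells were held 1 h in serum-free IMDM with 20% BIT 9500, LDL and β-mercaptoethanol before drug (DMSO stock diluted in PBS, ≤0.5% DMSO final). Exposure was 24 h over 0.5-10 μM. Annexin V/7-AAD double-negative cells, normalized to vehicle, gave the EC50. Run in triplicate.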

SF-295 = experiment: Cytotoxicity against human SF295 cells after 48 hrs by SRB assay; format: functional; details: SF-295, 48 h; procedure, shortened: as §1
COLO 205 = experiment: Cytotoxicity against human COLO205 cells after 48 hrs by SRB assay; format: functional; details: COLO 205, 48 h; procedure, shortened: as §1
TK-10 = experiment: Cytotoxicity against human TK10 cells after 48 hrs by SRB assay; format: functional; details: TK-10, 48 h; procedure, shortened: as §2
ACHN = experiment: Cytotoxicity against human ACHN cells after 48 hrs by SRB assay; format: functional; procedure, shortened: as §1
PC-3 = experiment: Cytotoxicity against human PC3 cells after 48 hrs by SRB assay; format: functional; details: PC-3, 48 h; procedure, shortened: as §1
786-0 = experiment: Cytotoxicity against human 786-0 cells after 48 hrs by SRB assay; format: functional; details: 786-0, 48 h; procedure, shortened: as §1
SK-MEL-2 = experiment: Cytotoxicity against human SK-MEL-2 cells after 48 hrs by SRB assay; format: functional; details: SK-MEL-2, 48 h; procedure, shortened: as §1
SK-OV-3 = experiment: Cytotoxicity against human SKOV3 cells after 48 hrs by SRB assay; format: functional; details: SK-OV-3, 48 h; procedure, shortened: as §1
A498 = experiment: Cytotoxicity against human A498 cells after 48 hrs by SRB assay; format: functional; details: A498, 48 h; procedure, shortened: as §1
M14 = experiment: Cytotoxicity against human M14 cells after 48 hrs by SRB assay; format: functional; details: M14, 48 h; procedure, shortened: as §1
SN12C = experiment: Cytotoxicity against human SN12C cells after 48 hrs by SRB assay; format: functional; procedure, shortened: as §1
Malme-3M = experiment: Cytotoxicity against human MALME-3M cells after 48 hrs by SRB assay; format: functional; procedure, shortened: as §1
HCC 2998 = experiment: Cytotoxicity against human HCC2998 cells after 48 hrs by SRB assay; format: functional; details: HCC 2998, 48 h; procedure, shortened: as §1
KM12 = experiment: Cytotoxicity against human KM12 cells after 48 hrs by SRB assay; format: functional; details: KM12, 48 h; procedure, shortened: as §1
OVCAR-8 = experiment: Cytotoxicity against human OVCAR8 cells after 48 hrs by SRB assay; format: functional; details: OVCAR-8, 48 h; procedure, shortened: as §1
K562 = experiment: Cytotoxicity against human K562 cells after 48 hrs by SRB assay; format: functional; details: K562, 48 h; procedure, shortened: as §1
SW-620 = experiment: Cytotoxicity against human SW620 cells after 48 hrs by SRB assay; format: functional; details: SW-620, 48 h; procedure, shortened: as §2
[3] = Antileukemic activity against human AML05 cells after 24 hrs by annexin V/7-AAD staining-based flow cytometric analysis; format: functional, cell-based; procedure, shortened: as §3
SR = experiment: Cytotoxicity against human SR cells after 48 hrs by SRB assay; format: functional; procedure, shortened: as §2
OVCAR-5 = experiment: Cytotoxicity against human OVCAR5 cells after 48 hrs by SRB assay; format: functional; details: OVCAR-5, 48 h; procedure, shortened: as §1
SNB-75 = experiment: Cytotoxicity against human SNB75 cells after 48 hrs by SRB assay; format: functional; details: SNB-75, 48 h; procedure, shortened: as §1
HCT-15 = experiment: Cytotoxicity against human HCT15 cells after 48 hrs by SRB assay; format: functional; details: HCT-15, 48 h; procedure, shortened: as §1
UO-31 = experiment: Cytotoxicity against human UO31 cells after 48 hrs by SRB assay; format: functional; details: UO-31, 48 h; procedure, shortened: as §2
LOX IMVI = experiment: Cytotoxicity against human LOXIMVI cells after 48 hrs by SRB assay; format: functional; procedure, shortened: as §1
NCI-H23 = experiment: Cytotoxicity against human NCI-H23 cells after 48 hrs by SRB assay; format: functional; details: NCI-H23, 48 h; procedure, shortened: as §1
RXF 393 = experiment: Cytotoxicity against human RXF393 cells after 48 hrs by SRB assay; format: functional; details: RXF 393, 48 h; procedure, shortened: as §1
MDA-MB-468 = experiment: Cytotoxicity against human MDA-MB-468 cells after 48 hrs by SRB assay; format: functional; details: MDA-MB-468, 48 h; procedure, shortened: as §1
SF-268 = experiment: Cytotoxicity against human SF268 cells after 48 hrs by SRB assay; format: functional; details: SF-268, 48 h; procedure, shortened: as §1
MOLT-4 = experiment: Cytotoxicity against human MOLT4 cells after 48 hrs by SRB assay; format: functional; details: MOLT-4, 48 h; procedure, shortened: as §1
UACC-257 = experiment: Cytotoxicity against human UACC257 cells after 48 hrs by SRB assay; format: functional; details: UACC-257, 48 h; procedure, shortened: as §2
[4] = read-out: LC50 (the source's name)

Compound: C=C1C(=O)O[C@H]2[C@H]1CC/C(COC(=O)NCCCCCCCCNC(=O)OC/C1=C/CC[C@@]3(C)O[C@H]3[C@H]3OC(=O)C(=C)[C@@H]3CC1)=C\CC[C@@]1(C)O[C@@H]21
- GI50 (CCRF-CEM): 0.25 µM
- CC50 (CCRF-CEM; [4]): > 100 µM
- GI50 (UACC-62): 0.19 µM
- CC50 (UACC-62; [4]): 1.72 µM
- GI50 (OVCAR-4): 0.52 µM
- CC50 (OVCAR-4; [4]): 4.63 µM
- Ratio EC50 [1]: 2
- EC50 [2]: 2.6 µM
- GI50 (SF-295): 1.95 µM
- CC50 (SF-295; [4]): 16.2 µM
- GI50 (COLO 205): 0.3 µM
- CC50 (COLO 205; [4]): 3.99 µM
- GI50 (TK-10): 0.28 µM
- CC50 (TK-10; [4]): 2.95 µM
- GI50 (ACHN): 0.25 µM
- CC50 (ACHN; [4]): 2.85 µM
- GI50 (PC-3): 0.38 µM
- LC50 (concentration killing half the cell population) (PC-3): 5.2 µM
- GI50 (786-0): 0.24 µM
- CC50 (786-0; [4]): 2.93 µM
- GI50 (SK-MEL-2): 0.6 µM
- CC50 (SK-MEL-2; [4]): 17 µM
- GI50 (SK-OV-3): 3.64 µM
- CC50 (SK-OV-3; [4]): 35.1 µM
- GI50 (A498): 1.69 µM
- CC50 (A498; [4]): 5.83 µM
- GI50 (M14): 0.27 µM
- CC50 (M14; [4]): 4.53 µM
- GI50 (SN12C): 0.26 µM
- CC50 (SN12C; [4]): 5.49 µM
- GI50 (Malme-3M): 0.19 µM
- CC50 (Malme-3M; [4]): 0.92 µM
- GI50 (HCC 2998): 1.2 µM
- CC50 (HCC 2998; [4]): 5.28 µM
- GI50 (KM12): 1.29 µM
- CC50 (KM12; [4]): 7.49 µM
- GI50 (OVCAR-8): 0.32 µM
- CC50 (OVCAR-8; [4]): 6.77 µM
- GI50 (K562): 0.34 µM
- CC50 (K562; [4]): > 100 µM
- GI50 (SW-620): 0.23 µM
- CC50 (SW-620; [4]): 3.37 µM
- EC50 [3]: 2.3 µM
- GI50 (SR): 0.31 µM
- CC50 (SR; [4]): > 100 µM
- GI50 (OVCAR-5): 0.26 µM
- CC50 (OVCAR-5; [4]): 4.04 µM
- GI50 (SNB-75): 1.25 µM
- CC50 (SNB-75; [4]): 9.84 µM
- GI50 (HCT-15): 0.34 µM
- CC50 (HCT-15; [4]): 4.18 µM
- GI50 (UO-31): 0.88 µM
- CC50 (UO-31; [4]): 4.9 µM
- GI50 (LOX IMVI): 0.17 µM
- CC50 (LOX IMVI; [4]): 0.76 µM
- GI50 (NCI-H23): 0.48 µM
- CC50 (NCI-H23; [4]): 4.86 µM
- GI50 (RXF 393): 0.16 µM
- CC50 (RXF 393; [4]): 0.64 µM
- GI50 (MDA-MB-468): 0.19 µM
- LC50 (MDA-MB-468): 1.5 µM
- GI50 (SF-268): 0.99 µM
- CC50 (SF-268; [4]): 7.24 µM
- GI50 (MOLT-4): 0.33 µM
- CC50 (MOLT-4; [4]): > 100 µM
- GI50 (UACC-257): 0.84 µM
- CC50 (UACC-257; [4]): 8.51 µM
